This note sets out measurements from ChEMBL document CHEMBL1123464, “Analogues of platelet activating factor. 5. Multiple oxygen substitution of the alkoxy chain” (J Med Chem, 1986).

One assay concerns Rattus norvegicus. Briefly: Compound was evaluated in spontaneous hypertensive rats (SHR) for the intravenous dose required to decrease mean arterial blood pressure (MABP) 50 mmHg. In kind it is functional, Artery. A digest of the protocol: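 Spontaneously hypertensive rats, intravenous dosing; mean arterial blood pressure monitored; dose lowering MABP by 50 mmHg extrapolated from the dose-response curve.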

The species entered for assay [1] is Oryctolagus cuniculus. The assay can be described thus: Compound was evaluated in rabbit-platelet rich plasma (PRP) for the maximum aggregation response observed at 1.9*10e-4 molar concentration. In kind it is functional.
Assay [2] can be described thus: Ratio value is (MAPB/platelet EC50)*10e-8. It is filed as functional. A digest of the protocol:
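Selectivity index: intravenous hypotensive dose (SHR, 50 mmHg MABP drop) divided by rabbit PRP aggregation EC50; compared against racemic C16-PAF standard to judge separation of hypotensive and aggregatory effects.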

The species entered for assay [3] is Oryctolagus cuniculus. The assay can be described thus: Compound was evaluated in rabbit-platelet rich plasma (PRP) for the molar concentration required to produce 50% of maximum aggregation. It is filed as functional. A digest of the protocol:
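Rabbit platelet-rich plasma; aggregation dose-response curves over 10^-4 to 10^-9 M, two to six replicates per dose level; EC50 is the molar concentration giving 50% of the compound's own maximum aggregation; n counts independent curve determinations.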

For assay [4], the species on record is Oryctolagus cuniculus. The assay can be described thus: Compound was evaluated in rabbit-platelet rich plasma (PRP) for the maximum aggregation response observed 6.8*10e-6 molar concentration. In kind it is functional.

What is called EC50 is the concentration that produces a half-maximal response.

As to `CCCCCCCCCCOCCOCCOCC(COP(=O)([O-])OCC[N+](C)(C)C)OC(C)=O` (configuration not stated), the Dose in the assay on Rattus norvegicus was 0.0129 mg/kg. For the same compound, the Max aggregation in the assay listed under Oryctolagus cuniculus [1] amounted to 61. The Ratio in assay [2] is reported as 0.99. In the assay filed under Oryctolagus cuniculus [3], this compound yielded an EC50 of 130 nM.
For the compound `CCCCCCCCCCCCCCCCOCC(COP(=O)([O-])OCC[N+](C)(C)C)OC(C)=O` (configuration not stated) [PLATELET ACTIVATING FACTOR], the Dose in the assay with Rattus norvegicus is 0.00125 mg/kg. This compound showed a Max aggregation in the assay filed under Oryctolagus cuniculus [4] of 71. In addition, in assay [2], the Ratio is 0.47. In the assay listed under Oryctolagus cuniculus [3], the EC50 came to 26.5 nM.
As for `COCCOCCOCCCCCCCCOCC(COP(=O)([O-])OCC[N+](C)(C)C)OC(C)=O` (configuration not stated), the Dose in the assay on Rattus norvegicus is 0.0805 mg/kg. Besides, in the assay listed under Oryctolagus cuniculus [1], the Max aggregation came out at 67. The Ratio in assay [2] turned out to be 0.15. Also, in the assay filed under Oryctolagus cuniculus [3], the EC50 stood at 5300 nM.
